# bCat KO growth: beta-catenin-lacking colon tumor cell growth suppression | HCT116 beta-catenin knockout viability, CellTiter-Glo, 60 h; active compounds read low | viability, % at 10 µM | 140,000 compounds, 1.5% hits;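 active means viability at or under a set limit, the compound median less 4 SD, cut at about 6% in these data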;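 further: 0% = Hyamine 1622 control at 20 µM and 100% = untreated cell control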
# Autophagy HCS: autophagy modulation, high-content screen. 190,000 compounds, 0.98% hits. MEF GFP-LC3 puncta imaging; test concentration mostly 10 µM. AID 463193. calls only at 10 µM (by protocol);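 active means percentage of spot-positive cells more than 3 SD above its plate mean, without a fluorescence outlier flag or 80% toxicity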;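 further: spot-positive cell cutoff set from DMSO-treated cells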
# L major viab: inhibitors of Leishmania major promastigote growth; Leishmania major promastigotes, resazurin fluorescence viability; inhibition, % at 10 µM; 200,000 compounds, 9% hits; in the data active means inhibition above about 50%;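 further: promastigotes grown with compound for 44 hours at 28 °C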
# Dynein cargo inh: blocks dynein driven cargo transport along microtubules; 3617.4 mouse cells, GR-EGFP nuclear translocation imaging; test concentration mostly 20 µM; stimulated with dexamethasone, 1 µM; active compounds read low; z-score, hits read low; 220,000 compounds, 0.47% hits; AID 1381;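 active means plate z-score of nuclear minus cytoplasmic receptor signal below a set negative limit, without overly bright fluorescence or cell loss, cut at about -3.5 in these data, passing the limit was not always enough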;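 further: z-score of nuclear minus cytoplasmic ring GR-EGFP intensity difference per well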
#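 Buffer or medium: tetracycline-free induction medium containing charcoal-stripped FBS / Reagent: dexamethasone agonist, 1.0 µM final, for 30 min / Technique: automated 10x imaging of fixed Hoechst-stained cells / Times: induction 48 h, compound 1 h, agonist 30 min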
# PTEN del growth: PTEN-deleted cell growth suppression. HCT116 PTEN-null viability, CellTiter-Glo, 60 h; active compounds read low. viability, % at 10 µM. 140,000 compounds, 1.2% hits. AID 827;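 active means viability at or below a set limit, 4 SD under the median of all tested compounds, cut at about 3.7% in these data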;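 further: PTEN knockout HCT116 line with beta catenin targeted HCT116 as companion control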
# The depositor's hits bear a star; i = inactive; / = not tested or not shown; + = active, no number. Most compounds without a hit are left out; they make up all but 9.2% or so of the library.
SMILES,bCat KO growth,Autophagy HCS,L major viab,Dynein cargo inh,PTEN del growth
COC(=O)C1CCN(C(=O)CCC2CCCCC2)CC1,109,i,-7,0.71,112
Cn1c(CNC(=O)c2ccccc2F)nnc1SCc1nc2ccccc2c(=O)[nH]1,/,i,-6,0.41,/
Cc1ccc(-n2c(SCC(=O)NCCN3C(=O)CSC3=O)nnc2-c2ccccc2)cc1,97,i,62*,0.67,92
COc1cccc(-c2nc(NC(C)C)c3ccccc3n2)c1O,21,i,56*,0.55,18
CS(=O)(=O)N(Cc1ccc(C(=O)Nc2ccccc2Sc2ccccc2)cc1)c1ccccc1,84,i,4,0.18,95
CN(C)C=Nc1nonc1-c1ncn[nH]1,91,+,-3,-0.33,87
COc1cccc(N2CCN(c3cnc4ccccc4n3)CC2)c1,/,i,70*,-0.076,/
CCC(=O)N1CCc2cc(Br)cc(S(=O)(=O)NCC3CCCO3)c21 (stereo not drawn),109,i,0,-0.53,91
COc1cc(C2NCC(c3ccc(Cl)cc3Cl)c3c2[nH]c2ccccc32)cc(OC)c1OC (stereo not drawn),58,i,99*,-0.67,61
C=CCc1ccccc1OCC(=O)N/N=C/c1ccc(OC(C)=O)cc1OC(C)=O,14,i,98*,-0.92,12
FC(F)(F)c1cccc(NC(=S)NC(c2ccccc2)c2ccccc2)c1,56,i,8,-0.34,54
CCn1ncc(NC(=S)NCCc2ccccc2)c1C(N)=O,/,i,-2,0.62,/
O=C1CCCCC1C(O)c1ccc(Cl)cc1 (stereo not drawn),/,/,/,-0.76,/
CCCCC1=NN2CCS(=O)(=O)N=C2S1,/,i,-9,-0.93,/
C=CCn1c(O)c(N=NC(=S)Nc2cccc(OC)c2)c2ccccc21,12,i,98*,-0.27,12
Cc1cc(C)n(C(=O)c2ccc(C)c(F)c2F)n1,89,i,-7,-0.94,98
O=C(CN1C(=O)COc2ccc(S(=O)(=O)N3CCOCC3)cc21)NCc1ccccn1,/,/,/,-0.78,/
N#Cc1cccc(Cn2nnc(-c3ccccc3)n2)c1,91,i,-2,-0.53,75
Cn1cc(SCC(=O)N2CCCc3ccccc32)c2ccccc21,54,i,16,0.37,63
O=C(Nc1cccc(C(F)(F)F)c1)N(Cc1ccc(Cl)cc1)CC(O)C(F)(F)F (stereo not drawn),30,i,96*,0.19,15
O=C(c1ccc(Cl)cc1)c1cc([N+](=O)[O-])ccc1N1CCOCC1,/,+,1,-0.42,/
CCOc1ccccc1Oc1c(C)oc2c(CN3CCN(C)CC3)c(O)ccc2c1=O,96,i,75*,-0.66,100
O=C(COC(=O)/C=C/c1ccc(Cl)cc1Cl)NCc1ccco1,/,i,-4,-0.27,/
COc1ccc2c(c1)C(C1C(=O)CCCC1=O)c1ccccc1O2 (stereo not drawn),86,i,-4,0.35,98
O=C(NC1=NCCS1)c1sc2cc(Cl)cc(Cl)c2c1Cl,92,i,76*,0.00094,85
SMILES,bCat KO growth,Autophagy HCS,L major viab,Dynein cargo inh,PTEN del growth
COc1ccc(NC(=S)N2CCN(C(=O)c3ccccc3)CC2)cc1,/,i,11,1.2,/
Cc1ccc2cc(CN(Cc3ccccc3)Cc3nnnn3C3CCCC3)c(=O)[nH]c2c1,15,i,69*,-0.3,15
Cc1ccc2cccnc2c1N,/,i,-5,-0.74,/
COC(=O)/C(C#N)=C/c1c(Oc2cc(C)cc(C)c2)nc2c(C)cccn2c1=O,21,i,97*,0.73,18
COC(=O)c1ccc(C)c(NS(=O)(=O)c2ccc(OC)c(OC)c2)c1,82,i,100*,-0.94,93
Cc1ccc2occ(CN3CCN(Cc4ccccc4)CC3)c(=O)c2c1,112,i,19,-0.44,113
COc1ccc(S(=O)(=O)Cc2ccc(C(=O)N3CCN(C(=O)c4ccco4)CC3)o2)cc1,91,i,-4,-0.27,100
CCn1c(C)c(C(C)=O)c(N2CCN(C(c3ccccc3)c3ccccc3)CC2)nc1=S,/,+,14,-0.83,/
O=[N+]([O-])c1cnn(-c2nc(-c3ccco3)cc(C(F)(F)F)n2)c1,/,i,2,0.21,/
CNc1ccc(/C=C/C(=O)c2ccc(C)cc2)cc1[N+](=O)[O-],21,i,24,-0.95,20
Cn1cc(C(N)=O)c2ccccc21,/,i,-7,-0.54,/
COc1ccc(-c2cc(C(F)(F)F)c(C#N)c(SCC(=O)Nc3nc(C)co3)n2)cc1,26,+,-8,-0.65,10

# Bioassay records (PubChem BioAssay)
